Test results published in ChEMBL document CHEMBL1125510, “Analogs of the delta opioid receptor selective cyclic peptide [2-D-penicillamine,5-D-penicillamine]-enkephalin: 2',6'-dimethyltyrosine and Gly3-Phe4 amide bond isostere substitutions” (J Med Chem, 1992).

Columns and labels:
[1] = species on record: Mus musculus; test: Concentration of the Compound that inhibits electrically-induced contractions of the mouse vas deferens by 50%; assay type: functional, organism-based
Method in brief: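 Electrically stimulated isolated mouse vas deferens at 37 °C. Buffer had no tyrosine, ascorbic acid or disodium edetate. IC50 is the concentration that halves contractions, given as mean ± SD of two or three experiments.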

[2] = system: NG108-15; test: Concentration that inhibited PGE-stimulated cAMP formation by 50%, in NG108-15 cells.; assay type: functional, cell-based; conditions: Murinae
Method in brief: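 NG108-15 neuroblastoma cells stimulated with PGE1. cAMP measured by radioimmunoassay. EC50 is the concentration that inhibits 50% of stimulated cAMP formation, given as mean ± SD of two determinations.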

[3] = species on record: Mus musculus; test: Antinociceptive effect determined at 30 min post injection by writhing test; assay type: functional, organism-based
[4] = species on record: Mus musculus; test: Antinociceptive effect determined at 30 min post injection by tail flick test; assay type: functional, organism-based
Method in brief: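 Male CD-1 mice, 20–30 g, screened beforehand (TFL ≤ 4.0 s or HPL ≤ 15 s). Groups of 10 dosed sc with vehicle or 10, 30 or 100 mg/kg at 10 mL/kg. Radiant-heat beam focused on blackened tail, and withdrawal latency read by photosensor as the mean of two readings (12 s cutoff). ED50 ± SE in mg/kg taken at 30 min.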

[5] = system: Mus musculus; test: Antinociceptive effect determined at 30 min post injection by writhing test; Inactive at 30 mg/kg, the highest dose tested.; assay type: functional, organism-based; set-up: dose 30 mg/kg
[6] = target: Mu-type opioid receptor (Rattus norvegicus, UniProt P33535); test: Compound was evaluated for its binding affinity by displacement of [3H]- DAMPGO from opioid receptor mu by using opioid radioligand binding assay
Chain of Mu-type opioid receptor (P33535 whole entry): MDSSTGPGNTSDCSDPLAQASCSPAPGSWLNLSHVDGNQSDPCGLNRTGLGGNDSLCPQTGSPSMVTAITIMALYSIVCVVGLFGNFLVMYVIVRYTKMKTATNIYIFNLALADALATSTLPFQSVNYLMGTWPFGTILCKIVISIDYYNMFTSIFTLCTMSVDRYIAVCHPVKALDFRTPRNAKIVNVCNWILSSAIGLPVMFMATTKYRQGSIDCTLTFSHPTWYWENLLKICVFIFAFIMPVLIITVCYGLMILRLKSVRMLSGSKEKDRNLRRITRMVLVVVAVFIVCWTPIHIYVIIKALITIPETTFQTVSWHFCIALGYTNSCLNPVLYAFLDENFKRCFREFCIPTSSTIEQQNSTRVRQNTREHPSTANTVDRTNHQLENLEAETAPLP
Method in brief: (§1)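 Male Sprague-Dawley rat forebrain membranes in 50 mM Tris, pH 7.4. Competition against [3H]DSLET (2 nM final, δ) or [3H]DAMPGO (4 nM final, μ). Nonspecific binding defined with 10 μM levorphan. Incubated 60–90 min at 25 °C, then filtered on GF/B and counted. Ki given as mean ± SEM from at least three experiments.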

[7] = target: Delta-type opioid receptor (Rattus norvegicus, UniProt P33533); test: Compound was evaluated for its binding affinity by displacement [3H]- DSLET from Opioid receptor delta 1 by using opioid radioligand binding assay; method in brief: as §1
Chain of Delta-type opioid receptor (P33533 whole entry): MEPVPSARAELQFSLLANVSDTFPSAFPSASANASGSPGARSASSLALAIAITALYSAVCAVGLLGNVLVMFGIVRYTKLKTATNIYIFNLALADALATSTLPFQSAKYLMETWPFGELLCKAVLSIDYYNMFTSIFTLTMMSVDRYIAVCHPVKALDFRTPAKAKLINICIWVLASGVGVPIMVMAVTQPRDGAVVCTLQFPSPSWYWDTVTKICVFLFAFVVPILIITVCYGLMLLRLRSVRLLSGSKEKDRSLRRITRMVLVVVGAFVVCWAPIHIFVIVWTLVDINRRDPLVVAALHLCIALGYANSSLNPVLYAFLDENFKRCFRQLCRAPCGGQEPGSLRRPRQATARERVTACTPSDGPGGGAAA

[8] = target: Mu-type opioid receptor (Rattus norvegicus) (UniProt P33535); test: Ratio on opioid receptor mu (ki(nM)) to the opioid receptor delta (Ki(nM))
Chain of Mu-type opioid receptor (Rattus norvegicus) (P33535 whole entry): as the sequence (P33535 whole entry) above

Row | SMILES | Ki [6] | Ki [7] | Ratio [8] | further results
1 | CC1(C)SSC(C)(C)[C@@H](NC(=O)[C@@H](N)Cc2ccc(O)cc2)C(=O)NCC(=O)N[C@@H](Cc2ccccc2)C(=O)N[C@H]1C(=O)O |  |  |  | EC50 ([1]; Mus musculus): 5.2 nM; EC50 [2]: 18 nM
2 | COC(=O)[C@@H]1NC(=O)[C@H](Cc2ccccc2)NC(=O)CNC(=O)[C@H](NC(=O)[C@@H](N)Cc2c(C)cc(O)cc2C)C(C)(C)SSC1(C)C.Cl |  |  |  | EC50 [3]: 2.1 mg/kg; EC50 ([1]; Mus musculus): 0.65 nM; EC50 [2]: 1.1 nM; EC50 [4]: 40 mg/kg
3 | COC(=O)[C@@H]1NC(=O)[C@H](Cc2ccccc2)NC(=O)CNC(=O)[C@H](NC(=O)[C@@H](N)Cc2ccc(O)cc2)C(C)(C)SSC1(C)C.Cl |  |  |  | EC50 [5]: Not Active; EC50 ([1]; Mus musculus): 10.5 nM; EC50 [2]: 21 nM
4 | COC(=O)[C@H]1NC(=O)C(Cc2ccccc2)OCCNC(=O)[C@@H](NC(=O)[C@@H](N)Cc2c(C)cc(O)cc2C)C(C)(C)SSC1(C)C (single isomer, unassigned; less polar) [listing 1 of 2 here] | 6.5 nM | 43 nM |  | EC50 [1]: 143 nM
5 | COC(=O)[C@H]1NC(=O)C(Cc2ccccc2)/C=C\CNC(=O)[C@@H](NC(=O)[C@@H](N)Cc2c(C)cc(O)cc2C)C(C)(C)SSC1(C)C (single isomer, unassigned; less polar) [listing 1 of 2 here] | 32 nM | 45 nM |  | EC50 [1]: > 1000 nM
6 | COC(=O)[C@H]1NC(=O)C(Cc2ccccc2)CCCNC(=O)[C@@H](NC(=O)[C@@H](N)Cc2c(C)cc(O)cc2C)C(C)(C)SSC1(C)C (single isomer, unassigned; less polar) [listing 1 of 2 here] | 176 nM | 79 nM |  | 
7 | COC(=O)[C@H]1NC(=O)C(Cc2ccccc2)/C=C\CNC(=O)[C@@H](NC(=O)[C@@H](N)Cc2c(C)cc(O)cc2C)C(C)(C)SSC1(C)C (single isomer, unassigned; less polar) [listing 2 of 2 here] |  |  | 0.7 | 
8 | COC(=O)[C@H]1NC(=O)C(Cc2ccccc2)CCCNC(=O)[C@@H](NC(=O)[C@@H](N)Cc2c(C)cc(O)cc2C)C(C)(C)SSC1(C)C (single isomer, unassigned; less polar) [listing 2 of 2 here] |  |  | 2.3 | 
9 | COC(=O)[C@H]1NC(=O)C(Cc2ccccc2)OCCNC(=O)[C@@H](NC(=O)[C@@H](N)Cc2c(C)cc(O)cc2C)C(C)(C)SSC1(C)C (single isomer, unassigned; less polar) [listing 2 of 2 here] |  |  | 0.15 | 
10 | COC(=O)[C@H]1NC(=O)C(Cc2ccccc2)OCCNC(=O)[C@@H](NC(=O)[C@@H](N)Cc2c(C)cc(O)cc2C)C(C)(C)SSC1(C)C (single isomer, unassigned; more polar) [listing 1 of 2 here] | 150 nM | 91 nM |  | EC50 [1]: > 1000 nM
11 | COC(=O)[C@H]1NC(=O)C(Cc2ccccc2)/C=C\CNC(=O)[C@@H](NC(=O)[C@@H](N)Cc2c(C)cc(O)cc2C)C(C)(C)SSC1(C)C (single isomer, unassigned; more polar) [listing 1 of 2 here] | 1.1 nM | 2.3 nM |  | EC50 [1]: 247 nM
12 | COC(=O)[C@H]1NC(=O)C(Cc2ccccc2)CCCNC(=O)[C@@H](NC(=O)[C@@H](N)Cc2c(C)cc(O)cc2C)C(C)(C)SSC1(C)C (single isomer, unassigned; more polar) [listing 1 of 2 here] | 11 nM | 21 nM |  | EC50 ([1]; Mus musculus): > 1000 nM
13 | COC(=O)[C@H]1NC(=O)C(Cc2ccccc2)/C=C\CNC(=O)[C@@H](NC(=O)[C@@H](N)Cc2c(C)cc(O)cc2C)C(C)(C)SSC1(C)C (single isomer, unassigned; more polar) [listing 2 of 2 here] |  |  | 0.5 | 
14 | COC(=O)[C@H]1NC(=O)C(Cc2ccccc2)CCCNC(=O)[C@@H](NC(=O)[C@@H](N)Cc2c(C)cc(O)cc2C)C(C)(C)SSC1(C)C (single isomer, unassigned; more polar) [listing 2 of 2 here] |  |  | 0.5 | 
15 | COC(=O)[C@H]1NC(=O)C(Cc2ccccc2)OCCNC(=O)[C@@H](NC(=O)[C@@H](N)Cc2c(C)cc(O)cc2C)C(C)(C)SSC1(C)C (single isomer, unassigned; more polar) [listing 2 of 2 here] |  |  | 1.7 | 
